This is a sample that favours compounds with a hit; in the whole collection about 2.4% have one here.
dFosB activator: activators of delta FosB homodimer, primary screen, biochemical, fluorescence polarization, TAMRA-CDK5 oligo, single point; Protein FosB (Mus musculus), P13346; purified delta FosB; percent of positive-control signal above neutral wells; activation, % at 25 µM; 340,000 tested, 0.99% active; AID 493131, 2011;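 active = mean activation above about 17%, with every replicate also reaching it, limit read from the data, passing the limit was not always enough; inconclusive = only one of the two conditions met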
Rtt109 HAT inh: inhibitors of C. albicans Rtt109/Vps75 HAT, primary screen, biochemical, ThioGlo CoA-SH fluorescence, plate reader. purified Rtt109/Vps75, 4 h. 330,000 tested, 0.16% active. AID 540336, 2011. inhibition, % at 34.9 µM;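 active = inhibition of at least 50% in every replicate; inconclusive = best replicate reaches 50% inhibition but some replicates fall short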
Target sequence (Q5AAJ8 whole entry, looked up): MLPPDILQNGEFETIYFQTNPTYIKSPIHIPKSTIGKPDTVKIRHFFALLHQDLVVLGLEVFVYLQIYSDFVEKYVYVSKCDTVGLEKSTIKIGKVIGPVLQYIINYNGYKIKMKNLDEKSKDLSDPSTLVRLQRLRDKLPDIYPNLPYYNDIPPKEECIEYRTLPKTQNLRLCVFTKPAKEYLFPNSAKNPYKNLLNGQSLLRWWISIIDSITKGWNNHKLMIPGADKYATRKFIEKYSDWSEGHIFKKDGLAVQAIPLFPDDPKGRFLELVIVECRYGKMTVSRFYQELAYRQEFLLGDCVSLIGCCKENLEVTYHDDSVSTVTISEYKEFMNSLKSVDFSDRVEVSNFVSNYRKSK
INS-1E GSIS act: GLuc luminescence reporter in INS-1E cells, primary screen for activators of glucose-dependent secretion of insulin | 370,000 tested, 0.61% active | INS-1E GLuc reporter insulin secretion, 2-3 h | activation, % at 16.6 µM | AID 743287, 2014;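 active = lowest replicate activation of at least 40%, so every replicate reaches that level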;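 also: 0% = median of neutral control wells and 100% = median of IBMX positive control wells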
HIV Env fusion: inhibitors of HIV-1 Env-driven cell-cell fusion, primary screen, HeLa-JRFL effector, CEM21 target cells, luciferase | 360,000 tested, 1.1% active | inhibition, % at 12.3 µM | AID 651610, 2012;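 active = mean replicate inhibition score of at least 50 and every replicate individually at or above 50; inconclusive = only one of the two criteria met; inactive = mean below 50 and not all replicates reaching 50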;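 also: 0% = plate neutral controls and 100% = maraviroc near 300 nM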
miR-122 sensor: miR-122 Renilla sensor signal increase in Huh7, primary screen, miR-122 inhibitor project, cell-based, single point, plate reader. Huh7 miR-122 Renilla luciferase sensor, 48 h; neutral wells = 0, positive control = 100. activation (reporter increase), % at 12.5 µM. 340,000 tested, 0.3% active;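 active = mean replicate activation score at least 90 and every replicate individually at or above 90; inconclusive = only one of the two criteria met; inactive = neither criterion met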;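 also: higher luciferase means less miR-122 activity so hits act as miR-122 inhibitors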
Cneo AK release: Cryptococcus neoformans cell lysis inducers, primary screen, AK release luminescence, single concentration; C. neoformans lysis, adenylate kinase release luminescence, 4 h; normalised: neutral wells 0, clomiphene wells 100; lysis activity, % at 15 µM; 360,000 tested, 0.2% active; AID 651654, 2012;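 active = mean lysis activity across replicates of at least 80%, whatever share of replicates individually reach that level; inactive = mean lysis activity below 80%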
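Material – log-phase Cryptococcus neoformans yeast cells · Input – 5 × 10^6 yeast cells/mL · Medium – fresh YPD growth medium · Doses – single compound concentration per well · Timing – static 4 h at 37 °C with compound, 1 h detection · Detection – adenylate kinase release luminescence · Read-out – signal increase indicating cell lysis · Control set – Clomiphene as positive lysis control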
* = called active by the depositor; ? = inconclusive; · = no result shown; [ ] = remark or other dose.

SMILES	dFosB activator	Rtt109 HAT inh	INS-1E GSIS act	HIV Env fusion	miR-122 sensor	Cneo AK release
CC(C)CC#Cc1ccc2c(c1)O[C@H](CN(C)C(=O)C1CCC1)[C@@H](C)CN([C@@H](C)CO)S2(=O)=O	·	·	-17	31[16.7 µM]	19[16.7 µM]	109*
Cc1cccn2c(=O)nc(SCC(=O)N3CCCCCC3)nc12	1	-7	10	·	·	-1
CCCNC(=O)N1CC2(C1)CN(C(=O)COC)[C@H](CO)c1[nH]c3cc(OC)ccc3c12	·	·	0	·	·	·
N#Cc1c(N2CCCC(O)C2)nc(N)c2c(N)nc3c(c12)CC(=O)N3C12CC3CC(CC(C3)C1)C2 (stereo not given)	-4	-3	-6	-27	·	-6
C[C@@H]1CCCCO[C@H](CN(C)Cc2ccc(Cl)c(Cl)c2)[C@H](C)CN([C@@H](C)CO)C(=O)c2cc(NS(=O)(=O)c3ccccc3)ccc2O1	·	·	-4	57*[16.7 µM]	-13[16.7 µM]	-1
Cc1noc(C)c1S(=O)(=O)Nc1ccc2c(c1)C(=O)N([C@@H](C)CO)C[C@H](C)[C@@H](CN(C)S(=O)(=O)c1cn(C)cn1)OCCCC[C@H](C)O2	·	·	29	6[16.7 µM]	12[16.7 µM]	2
CSc1ccccc1NC(=O)c1cc(-c2cccnc2)nc2ccc(Br)cc12	27*	-1	14	-5	-4	1
CN1CCN(c2ccc(CNC(=O)C3(C)Cc4c(-c5ccccc5)ccnc4O3)cc2)CC1 (stereo not given)	·	·	45*	-3	-5	1
COc1cc(/C=C2\SC(=S)N(NC(=O)c3cccnc3)C2=O)ccc1O	31*	23	0	-13	·	·
O=S1(=O)CC(O)C(NCc2cccnc2)C1 (stereo not given)	-5	65*	7	·	-1	-5
O=C(Nc1ccc(Br)c(Cl)c1)c1ccco1	-13	-12	·	-174	144*	-7
O=C(OCn1ncc(Br)c(Br)c1=O)c1ccccc1Cl	-5	7	115*	·	-9	-4
CO[C@@H]1CN(C)C(=O)c2cc(NC(=O)c3ccccc3)ccc2OC[C@H](C)N(C(C)=O)C[C@@H]1C	·	·	18	·	-5[16.7 µM]	-3
O=C(O)c1ccc(OS(=O)(=O)c2cccc(C(F)(F)F)c2)cc1	-5	1	73*	0	-1	2
CCCNC(=O)C[C@H]1CC[C@@H]2[C@@H](COc3ccc(NC(=O)c4cccc(Cl)c4)cc3C(=O)N2C)O1	·	·	-5	·	0[16.7 µM]	4
CO[C@@H]1CN(C)C(=O)c2cc(NC(=O)C3CCC3)ccc2OC[C@H](C)N(Cc2cccnc2)C[C@@H]1C	·	·	-1	·	·	2
O=C(C[C@H]1C[C@H]2c3cc(NC(=O)NC4CCCC4)ccc3O[C@H]2[C@@H](CO)O1)NCc1ccccn1	·	·	-1	·	·	·
COc1ccccc1NS(=O)(=O)c1cc(NC(=O)C(C)C)ccc1N1CCCCC1	-7	8	1	-4	·	·
COc1ccc(S(=O)(=O)NC2CC3CCC2C3)cc1Cl (stereo not given)	-4	-6	-32	·	108*	1
O=C(c1ccccc1)N1CC(=O)N2[C@H](CO)[C@H](c3ccc(/C=C/c4ccccc4)cc3)[C@H]2C1	·	·	-22	·	·	·
C[C@H](CO)N1C[C@H](C)[C@@H](CN(C)CC2CCCCC2)Oc2ccc(NC(=O)NC3CCCCC3)cc2CC1=O	·	·	-19	19[16.7 µM]	1[16.7 µM]	0
CCOC(=O)[C@@H]1[C@H]2COc3cc(OC)ccc3[C@H]2N2C(=O)N(c3cccc(F)c3)C(=O)[C@@]12C	-9	8	-7	95*	0	4
CC1Cc2ccccc2N1C(=O)COC(=O)c1ccc(O)cc1 (stereo not given)	-8	52*	8	16	-2	2
Cc1ccc(SCCc2cc[n+](CC(=O)c3ccccc3)cc2)cc1	-3	12	14	-16	·	·
CCCCCC[N+](C)(C)CC/C=C1/c2ccccc2Sc2ccc(Cl)cc21	-3	73*	-3	8	·	·
SMILES	dFosB activator	Rtt109 HAT inh	INS-1E GSIS act	HIV Env fusion	miR-122 sensor	Cneo AK release
O=C(Nc1ccc2oc(-c3ccccc3Cl)nc2c1)c1cncc(Br)c1	64*	-10	·	-106	4	3
Cc1noc(C)c1NC(=O)Nc1ccc2c(c1)C(=O)N([C@H](C)CO)C[C@@H](C)[C@@H](CN(C)C(=O)Nc1ccc(F)cc1)O2	·	·	14	-48[16.7 µM]	-3[16.7 µM]	-3
C[C@@H]1CN([C@@H](C)CO)S(=O)(=O)c2ccc(-c3cccc(F)c3)cc2O[C@@H]1CN(C)S(=O)(=O)c1ccc(F)cc1	·	·	-4	59*[16.7 µM]	-5[16.7 µM]	-7
CCCCCCCOC(=O)c1nc(Cl)c(Cl)c(N)c1Cl	0	0	416*	·	-2	-1
COc1ccc(OC)c(NC(=O)c2cc(-c3cc(Cl)ccc3O)n[nH]2)c1	?	13	·	55*	-28	-2
CSc1ccc(C(=O)C2CCCN(C(=O)c3ccc4c(c3)no[n+]4[O-])C2)cc1 (stereo not given)	12	3	42*	-31	1	0
CC(C)NC(=O)Nc1ccc2c(c1)C(=O)N([C@@H](C)CO)C[C@@H](C)[C@@H](CN(C)C(=O)NC(C)C)OCCCC[C@@H](C)O2	·	·	26	15[16.7 µM]	12[16.7 µM]	113*
O=C(C[C@@H]1CC[C@H]2[C@@H](COC[C@H](O)CN2Cc2cccc(Cl)c2)O1)Nc1nccs1	·	·	-5	-13[16.7 µM]	-3[16.7 µM]	68
O=S(=O)(c1ccc(NCCCO)nc1)N1CCOCC1	2	-1	49*	9	·	0
COc1ccc(NC(=O)N(C)C[C@@H]2Oc3ccc(NC(=O)C4CC4)cc3CC(=O)N([C@@H](C)CO)C[C@H]2C)cc1	·	·	22	11[16.7 µM]	-5[16.7 µM]	0
COc1ccc2c3c([nH]c2c1)[C@H](CO)N(C)CC31CN(C(=O)c2ccccc2F)C1	·	·	11	·	·	·
CN(C)C(=O)C[C@H]1C[C@@H]2c3cc(NS(=O)(=O)c4ccc(F)cc4)ccc3O[C@@H]2[C@H](CO)O1	·	·	-1	13[16.7 µM]	3[16.7 µM]	2
Cc1ccc(-n2nc3c(c2NC(=O)C2CC2)CS(=O)(=O)C3)cc1C	5	-6	9	3	·	3
CN(C)c1ccc(C=c2c3ccccc3n3c2c2c([n+]3C)CCCC2)cc1	86*	5	-45	-3	-17	·
O=C(c1cccc(F)c1)N1C[C@@H]2[C@H](c3ccccc31)[C@H](CO)N2C(=O)c1ccc(F)cc1	·	·	-4	·	-17[16.7 µM]	0
O=C(CC1CC1)N1[C@@H]2CN(S(=O)(=O)c3ccccc3)c3ccccc3[C@@H]2[C@@H]1CO	·	·	-1	·	25[16.7 µM]	106*
